Only some compounds are listed: those with a hit (about 1.9% of all), similar ones and a draw of the others.
Rin1-Abl PPI inh: inhibitors of human Rin1-Abl protein interaction. P00519+Q13671. 360,000 tested, 0.4% active. TR-FRET Rin1/Abl binding, biochemical. AID 588664. inhibition, % at 7.35 µM; in the data active means inhibition above about 5%, passing the limit was not always enough
TDP2 inh: TDP2 (human) inhibition, absorbance primary screen | O95551 | recombinant TDP2, T5PNP hydrolysis, p-nitrophenol absorbance 415 nm | inhibition, % at 12.8 µM | 370,000 tested, 0.34% active | AID 720702;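 active means inhibition above the mean of all tested compounds plus 3 SD, set per campaign, cut at about 25% in these data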
Target sequence (O95551 whole entry, looked up): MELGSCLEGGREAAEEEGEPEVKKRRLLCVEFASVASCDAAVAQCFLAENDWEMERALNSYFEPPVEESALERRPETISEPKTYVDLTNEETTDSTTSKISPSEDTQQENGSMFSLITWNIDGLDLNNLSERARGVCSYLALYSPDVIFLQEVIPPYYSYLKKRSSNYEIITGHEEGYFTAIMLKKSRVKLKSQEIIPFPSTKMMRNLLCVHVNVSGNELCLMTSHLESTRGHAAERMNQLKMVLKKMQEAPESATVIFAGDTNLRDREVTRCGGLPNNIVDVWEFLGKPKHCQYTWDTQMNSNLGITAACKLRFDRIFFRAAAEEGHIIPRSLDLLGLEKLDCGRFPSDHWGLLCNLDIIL
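Material: recombinant human TDP2; quantity: TDP2 enzyme at 120 nM final; medium: Tris-HCl pH 7.5 with MgCl2; compound: single concentration, 12.8 µM nominal, with 1% DMSO; incubation: 2 h enzyme incubation at 37 °C; signal: epi absorbance; measure: percent inhibition; benchmarks: high control without enzyme, low control DMSO plus TDP2; repeats: singlicate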
MBD2 DNA inh: blocks human MBD2 binding to methylated DNA; Q9UBB5; TR-FRET, MBD2 binding to methylated oligonucleotide; inhibition, % at 4.4 µM; 370,000 tested, 0.31% active; AID 686964; in the data active means inhibition above about 13%
LEDGF integ inh: blocks HIV-1 LEDGF/p75-dependent DNA integration | TR-FRET IN-LEDGF/p75 DNA integration, Eu/Cy5 | inhibition, % at 3.7 µM | 370,000 tested, 0.64% active;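 active means inhibition above the screen-wide mean plus 3 SD, cut at about 13% in these data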;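 further: signal is the Cy5 over europium emission ratio at 671 and 618 nm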
UHRF1 MBD2 ctr: human UHRF1 methylated DNA binding inhibitors | Q96T88 | inhibition, % at 4.4 µM | 370,000 tested, 0.75% active | UHRF1 binding to methylated oligo, TR-FRET; in the data active means inhibition above about 21%;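 further: UHRF1 SRA domain binding a hemimethylated CpG hairpin DNA probe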
UHRF1 ctr MBD2: counter-screen for MBD2 inhibitors: human UHRF1 methylated DNA binding inhibitors; shares compounds with MBD2 DNA inh; UHRF1 binding to methylated oligonucleotide, TR-FRET; inhibition, % at 4.4 µM; 1,000 tested, 25% active; AID 720530; in the data active means inhibition above about 21%;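 further: UHRF1 SRA domain binding a labeled hemimethylated CpG hairpin DNA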
MBD2 confirm: confirmation of human MBD2-DBD methylated oligonucleotide binding inhibitors; shares compounds with MBD2 DNA inh; TR-FRET MBD2-DBD binding to methylated oligonucleotide; inhibition, % at 4.4 µM; 1,000 tested, 26% active; AID 720531
TDP2 confirm: confirmation of human TDP2 inhibitors; shares compounds with TDP2 inh; 1,100 tested, 22% active; inhibition, % at 12.8 µM; recombinant human TDP2, absorbance read-out; in the data active means inhibition above about 25%
IN multimer act: activates HIV-1 integrase multimerization in LEDGF counter-screen; shares compounds with LEDGF integ inh; TR-FRET HIV-1 integrase multimerization, biochemical; activation, % at 7.7 µM; 2,000 tested, 17% active; in the data active means activation above about 8.9%
TRFRET interf: counter-screen for LEDGF/p75 integration inhibitors: TR-FRET optical interference; AID 1053135; 2,000 tested, under 10 active; shares compounds with LEDGF integ inh; TR-FRET optical interference counterscreen, HIV-1 IN multimerization; inhibition, % at 7.7 µM;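 active means inhibition above the mean over all tested compounds plus 3 SD, which no compound reached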
IN-LEDGF confirm: LEDGF/p75-dependent HIV-1 integration inhibition, confirmation. shares compounds with LEDGF integ inh. TR-FRET LEDGF/p75-dependent HIV-1 integration, biochemical. inhibition, % at 3.7 µM. 2,000 tested, 36% active
Numbers stand for hits; n = inactive; x = no result given; ! = a repeat was not active. Unless noted, no stated cut-off is given here; in the data, active means inhibition above about 14%; inactive means the rest.

SMILES	Rin1-Abl PPI inh	TDP2 inh	MBD2 DNA inh	LEDGF integ inh	UHRF1 MBD2 ctr	UHRF1 ctr MBD2	MBD2 confirm	IN multimer act	TRFRET interf	IN-LEDGF confirm	others
Oc1c(N=Nc2ccc(F)cc2)ccc2ccccc12	n	n	n	n	n	x	x	x	x	x
Cc1csc(NC(=O)CSc2sc3c(O)cc(=O)[nH]c3c2C#N)n1	n	n	52	38	79	n	n	41	n	20
CCOC(=O)c1cnc2c(cnn2C)c1NCc1ccc(OC)cc1	n	n	43.5	n	n	n	n	x	x	x
Cc1ccc(-c2nc3c(c(=O)[nH]c(=O)n3Cc3ccccc3)n2C)o1	n	n	16	23	30	n	n	n	n	34
CC(COc1ccc(Cl)cc1)CN1CCC(C(O)(c2ccccc2)c2ccccc2)CC1 (configuration not stated)	x	n	n	n	n	x	x	x	x	x
NC(=S)N=Nc1c(O)cc(O)c2[nH]c(=O)ccc12	14	52	15	30	42	n	n	x	x	x	TDP2 confirm=44
COc1ccc(Cl)cc1NC(=S)N1CCC(c2ccc(C)cc2)C1 (configuration not stated)	n	n	22.8	n	n	n	n	x	x	x
CCOc1cc(/C=N/NC(=O)c2ccc(-c3csc(Nc4ccc(C)cc4)n3)cc2)ccc1OCC(=O)O	n	n	n	n	n	x	x	x	x	x
Nc1c(C(=O)NCC2CCCO2)sc2nc3c(c(-c4ccco4)c12)CC/C3=C\c1ccco1 (configuration not stated)	5.6	n	21	65	42	92	106	54	n	85
CC(C)(C)C(=O)Nc1cc(S(=O)(=O)N2CCCCC2)ccc1N1CCCCC1	n	n	14.2	n	n	n	n	x	x	x
O=C(N/N=C/c1ccc(F)cc1)c1cc(-c2ccco2)nc2ccccc12	n	n	19	15	28	52	36	24	n	48
O=C1c2c(O)ccc(O)c2C(=O)c2c(NCCNCCO)ccc(NCCNCCO)c21	n	n	110	49	96	94	106	24	n	38!
COc1ccc(COCC(O)CN2CCN(S(=O)(=O)c3ccc(C(C)C)cc3)CC2)cc1 (configuration not stated)	n	n	n	n	n	x	x	x	x	x
Nc1nc(SCC(=O)N2CCN(c3ccc(F)cc3)CC2)n[nH]1	n	n	48.0	n	n	n	n	x	x	x
Cc1ccc(CC(=O)N(Cc2ccccc2)c2ccccn2)cc1	n	n	n	n	n	x	x	x	x	x
COc1ccc(COC(=O)CCc2c[nH]c3ccccc23)cc1F	n	n	n	n	n	x	x	x	x	x
N[C@@H](Cc1ccc(O)c(O)c1)C(=O)O	n	n	34	89	67	96	59	53	n	93
CC(C)OP(=O)(c1ccc(N(C)C)cc1)C(O)c1ccccc1F (configuration not stated)	n	n	n	n	n	x	x	x	x	x
Cc1cc2[nH]c3c(c[n+](C)c4ccccc34)c2cc1C	n	n	83	n	51	60	88	x	x	x
Cc1onc(-c2ccccc2Cl)c1C(=O)NCc1ccco1	n	n	26	44	41	n	14	10	n	30
NC(=S)N=Nc1c(O)[nH]c2ccc(F)cc12	n	n	n	n	n	x	x	x	x	x
COC(CNC(=O)c1cn(C)c2ccc(S(=O)(=O)N(C)C3CCCCC3)cc2c1=O)OC	n	n	25.8	n	n	n	n	x	x	x
CCN(C)C(=O)CN1C(=O)C2CCCCN2C(=O)c2ccccc21 (configuration not stated)	x	n	n	n	n	x	x	x	x	x
Cc1cccc(N=C2NC(=O)/C(=C/C=C/c3ccco3)S2)c1C	n	n	17	49	48	21	n	9.7	n	63
O=C1CCc2cc(S(=O)(=O)N3CCN(c4ccccc4Cl)CC3)ccc2N1	x	n	n	n	n	x	x	x	x	x
SMILES	Rin1-Abl PPI inh	TDP2 inh	MBD2 DNA inh	LEDGF integ inh	UHRF1 MBD2 ctr	UHRF1 ctr MBD2	MBD2 confirm	IN multimer act	TRFRET interf	IN-LEDGF confirm	others
COc1ccccc1N1CCN(CCCCOc2c(OC)cccc2OC)CC1	n	27	n	n	n	x	x	x	x	x	TDP2 confirm=n
C[C@H]1[C@H](NC(=O)c2cccc(C(F)(F)F)c2)CC[C@@]23CCCN2C(=O)CCC[C@@H]13	x	n	n	n	n	x	x	x	x	x
CNC12CCc3cc(OC)c(OC)c(c31)-c1cc3c(cc1C2)OCO3 (configuration not stated)	x	n	23	n	30	n	n	x	x	x
O=C(CSc1nnc(-c2ccco2)c(-c2ccco2)n1)c1ccccc1	n	n	17	57	58	n	n	n	n	26
Cc1[nH]c(C)c(S(=O)(=O)N(C)Cc2ccccc2)c1C(=O)N1CCCC1	n	28	n	n	n	x	x	x	x	x	TDP2 confirm=n
COc1ccc(C=C(C#N)C(=O)c2ccccc2)cc1	x	n	n	n	n	x	x	x	x	x
COc1ccc(-c2nnc(SCC(=O)NN=Cc3c(O)ccc4ccccc34)n2-c2ccc(OC)cc2)cc1	x	n	n	n	n	x	x	x	x	x
O=C(NCCc1ccccc1)O[C@H]1CC[C@@]23CCCN2C(=O)CCC[C@H]3C1	x	n	n	n	n	x	x	x	x	x
S=C(NC1CC1)SCc1ccco1	n	n	24	35	54	n	n	n	n	n
CCOC(=O)N1CCN(S(=O)(=O)N2CCCC(C(=O)NCc3ccccc3OCC)C2)CC1 (configuration not stated)	n	n	n	n	n	x	x	x	x	x
O=C(Nc1cc2c(oc1=O)CCCC2=O)c1ccc(Cl)cc1	n	n	16	17	41	29	16	n	n	22
Clc1ccc2nc(CSCc3ccccc3)cn2c1	n	n	n	n	n	x	x	x	x	x
CCn1c(N2CCN(CC(=O)c3c(C)n(C)c4ccc(OC)cc34)CC2)nc2c1c(=O)[nH]c(=O)n2C	n	n	n	n	n	x	x	x	x	x
COc1ccc(NC(=O)CSc2sc3c(O)cc(=O)[nH]c3c2C#N)c(OC)c1	n	n	30	16	56	22	n	21	n	34
CCCCCCC[C@H](N)[C@H](O)C(=O)N(C)[C@@H](CCS(C)=O)C(=O)N[C@@H](Cc1ccc(O)cc1)C(=O)O (some centres not stated)	x	n	n	n	n	x	x	x	x	x

Screening data from PubChem BioAssay.
